Experimental findings from ChEMBL document CHEMBL1127846, “Influence of amine substituents on 5-HT2A versus 5-HT2C binding of phenylalkyl- and indolylalkylamines” (J Med Chem, 1994) are described below.

Assay [1] concerns the target T1, 5-hydroxytryptamine receptor 2A (Homo sapiens, UniProt P28223). The assay can be described thus: Affinity against 5-hydroxytryptamine 2A receptor (D) labeled with [125I]DOI.
In assay [2] the target is T2, 5-hydroxytryptamine receptor 2C (Rattus norvegicus, UniProt P08909).
T2 sequence (P08909 whole entry): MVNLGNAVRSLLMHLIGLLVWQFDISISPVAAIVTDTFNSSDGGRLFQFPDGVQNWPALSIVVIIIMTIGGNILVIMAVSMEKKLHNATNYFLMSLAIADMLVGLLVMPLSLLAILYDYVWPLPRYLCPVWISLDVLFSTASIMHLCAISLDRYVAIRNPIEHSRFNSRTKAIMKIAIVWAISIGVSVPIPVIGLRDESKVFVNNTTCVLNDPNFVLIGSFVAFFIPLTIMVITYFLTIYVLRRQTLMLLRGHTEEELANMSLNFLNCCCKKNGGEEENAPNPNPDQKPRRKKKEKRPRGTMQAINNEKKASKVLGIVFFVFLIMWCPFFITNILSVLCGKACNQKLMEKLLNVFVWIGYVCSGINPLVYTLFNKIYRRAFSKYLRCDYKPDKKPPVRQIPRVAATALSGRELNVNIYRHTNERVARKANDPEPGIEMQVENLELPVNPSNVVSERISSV
The assay can be described thus: Affinity against 5-hydroxytryptamine 2C receptor in J1 cells transfected with the rat 5-HT2C gene labeled with [3H]mesulergine. The assay is classed as cell-based. Put shortly: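 Homogenates of J1 cells carrying the rat 5-HT1C (5-HT2C) gene, labeled with [3H]mesulergine. Competing drug and radioligand incubated at 37 °C for 30 min, then filtered through glass-fiber filters and counted by liquid scintillation. Ki given as mean and SEM of at least two experiments, each done in triplicate.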

Assay [3] concerns the target T1, 5-hydroxytryptamine receptor 2A. Put plainly: Affinity against 5-hydroxytryptamine 2A receptor (K) labeled with [3H]ketanserin.
Assay [4] can be described thus: The compound evaluated for its receptor selectivity at [125I]- DOI- labeled receptors versus [3H]- ketanserin- labeled receptors,. The gist of the method:
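[…] 5-HT2A receptors expressed in transfected GF6 cells, labeled in separate assays with [3H]ketanserin or [125I]DOI. Homogenates were incubated with radioligand and competing drug for 30 min at 37 °C, then filtered through glass-fiber filters and counted by liquid scintillation. Ki values are the mean and SEM of at least two experiments, each run in triplicate.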

Assay [5] is described as follows: The compound evaluated for its receptor selectivity 5-HT2C receptors versus [125I]- DOI- labeled receptors.
Assay [6] in a line: Receptor selectivity [3H]- ketanserin-labeled receptors versus [125I]- DOI-labeled receptors.

Some results are limits rather than exact numbers.

T1 sequence (P28223 whole entry): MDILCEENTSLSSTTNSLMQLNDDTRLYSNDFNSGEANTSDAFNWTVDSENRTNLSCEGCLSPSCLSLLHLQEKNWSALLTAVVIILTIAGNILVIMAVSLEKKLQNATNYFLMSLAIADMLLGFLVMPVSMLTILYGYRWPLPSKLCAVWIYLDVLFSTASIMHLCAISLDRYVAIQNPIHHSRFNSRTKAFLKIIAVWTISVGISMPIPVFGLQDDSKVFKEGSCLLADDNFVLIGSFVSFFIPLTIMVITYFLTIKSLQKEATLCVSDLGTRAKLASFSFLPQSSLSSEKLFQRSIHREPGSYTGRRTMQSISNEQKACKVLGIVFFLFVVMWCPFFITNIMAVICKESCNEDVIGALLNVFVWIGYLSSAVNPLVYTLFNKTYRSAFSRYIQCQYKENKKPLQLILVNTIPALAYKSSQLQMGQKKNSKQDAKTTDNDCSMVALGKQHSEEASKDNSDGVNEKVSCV

With `CNCCc1c[nH]c2ccc(OC)cc12`, the Ki turned out to be 4.1 nM in assay [1], 840 nM in assay [2] and 450 nM in assay [3]. Moreover, the Ratio in assay [4] was found to be 110.
As for `COc1ccc2[nH]cc(CCNCc3ccc([N+](=O)[O-])cc3)c2c1`, the Ki stood at 140 nM in assay [1], 9970 nM in assay [2] and 4260 nM in assay [3]. In addition, the results for the Ratio in assay [5] and in assay [6] were 70 and 30, respectively.
As for `CNCCc1cc(OC)c(Br)cc1OC`, the Ki is 2.9 nM in assay [1], 100 nM in assay [2] and 380 nM in assay [3]. In addition, the Ratio in assay [5] is 34; in assay [6], 130.
With `COc1cc(CCNCCCCc2ccccc2)c(OC)cc1Br`, the Ki was determined as 27 nM in assay [1], 695 nM in assay [2] and 100 nM in assay [3]. For the same compound, the Ratio in assay [5] was 26; in assay [6] it was 4.
Consider `COc1cc(CCNCc2ccc([N+](=O)[O-])cc2)c(OC)cc1Br`, for which the figures for the Ki in assay [1], in assay [2] and in assay [3] were 58 nM, 1220 nM and 290 nM, respectively. The Ratio in assay [5] was determined as 21; in assay [6] it was 5.
In the same order, the values of `COc1cc(CCNCc2ccc(Cl)cc2)c(OC)cc1Br` are 15 nM, 715 nM, 110 nM, 48 and 7.
In the case of `COc1cc(CCNCc2ccccc2)c(OC)cc1Br`, the Ki in assay [1] is 0.3 nM; in assay [2], 90 nM; in assay [3] it was 16 nM. Further, the Ratio was determined as 300 in assay [5] and 53 in assay [6].
The like results for `COc1cc(CCNCc2ccc(I)cc2)c(OC)cc1Br` were, in that order, 0.4 nM, 165 nM, 22 nM, 410 and 55.
For `COc1cc(CCN2CCCCC2)c(OC)cc1Br`, the inhibition constant (Ki) in assay [1] amounted to 154 nM; in assay [2] it was 2530 nM; in assay [3], 895 nM. The Ratio in assay [5] was 16; in assay [6], 6.
As to `COc1cc(CCN(C)C)c(OC)cc1Br`, the Ki came out at 16 nM in assay [1], 480 nM in assay [2] and 420 nM in assay [3]. In addition, the Ratio in assay [5] amounted to 30; in assay [6], 26.
For the compound `COc1ccc2[nH]cc(CCN3CCCCC3)c2c1`, the Ki in assay [1] is 230 nM; in assay [2], above 10000 nM; in assay [3], 160 nM.
`COc1ccc2[nH]cc(CCNCc3ccc(C)cc3)c2c1`: the Ki amounted to 30 nM in assay [1], 1230 nM in assay [2] and 110 nM in assay [3]. Besides, the Ratio in assay [5] worked out at 40; in assay [6], 4.
In the case of `COc1cc(CCN)c(OC)cc1Br`, the Ki in assay [1] was 1 nM; in assay [3], 34 nM.
Consider `COc1ccc2[nH]cc(CCNCc3ccc(F)cc3)c2c1`, for which the Ki in assay [1] amounted to 40 nM; in assay [2], 3530 nM; in assay [3] it was 480 nM. Also, the Ratio in assay [5] came out at 88; in assay [6] it was 10.
As for `CCNCCc1c[nH]c2ccc(OC)cc12`, the Ki in assay [1] is 7.2 nM; in assay [2] it was 2680 nM; in assay [3], 930 nM. For the same compound, in assay [4], the Ratio worked out at 130.
On to `COc1ccc2[nH]cc(CCNCc3ccccc3)c2c1`, for which the figures for the Ki in assay [1], in assay [2] and in assay [3] were 5.3 nM, 370 nM and 55 nM, respectively. Moreover, the Ratio in assay [5] came out at 70; in assay [6], 10.
The like results for `COc1ccc2[nH]cc(CCNCc3ccc(Cl)cc3)c2c1` were, in that order, 105 nM, 4390 nM, 565 nM, 42 and 5.
In the case of `COc1ccc2[nH]cc(CCNCCCc3ccccc3)c2c1`, the Ki in assay [1] is 10 nM; in assay [2], 165 nM; in assay [3] it was 50 nM. In addition, the Ratio is 16 in assay [5] and 5 in assay [6].
In the same order, the values of `COc1ccc(CNCCc2cc(OC)c(Br)cc2OC)cc1` are 13 nM, 215 nM, 16 nM, 17 and 1.
Consider `COc1ccc2[nH]cc(CCNCc3ccc(N)cc3)c2c1`, for which the figures for the Ki in assay [1], in assay [2] and in assay [3] were 105 nM, 6700 nM and 475 nM, respectively. Moreover, the Ratio in assay [5] came to 64; in assay [6] it was 5.
In the same order, the values of `COc1ccc2[nH]cc(CCNCc3ccc(I)cc3)c2c1` are 120 nM, 1770 nM, 400 nM, 15 and 3.
In the same order, the values of `COc1cc(CCNCCCc2ccccc2)c(OC)cc1Br` are 23 nM, 310 nM, 84 nM, 13 and 4.
As to `COc1cc(CCNCc2ccc(Br)cc2)c(OC)cc1Br`, the Ki in assay [1] was found to be 0.4 nM; in assay [2], 48 nM; in assay [3], 1.6 nM. Moreover, the Ratio is 120 in assay [5] and 4 in assay [6].
The like results for `COc1cc(CCNCc2ccc(F)cc2)c(OC)cc1Br` were, in that order, 3.4 nM, 360 nM, 30 nM, 80 and 7.
In the same order, the values of `COc1ccc(CNCCc2c[nH]c3ccc(OC)cc23)cc1` are 16 nM, 1180 nM, 100 nM, 74 and 6.
For `COc1ccc2[nH]cc(CCNCCCCc3ccccc3)c2c1`, the Ki in assay [1] amounted to 13 nM; in assay [2], 1500 nM; in assay [3] it was 22 nM. Further, the figures for the Ratio in assay [5] and in assay [6] were 115 and 2, respectively.
`CCNCCc1cc(OC)c(Br)cc1OC`: the Ki in assay [1] amounted to 40 nM; in assay [2], 1930 nM; in assay [3], 330 nM. Besides, the Ratio was found to be 48 in assay [5] and 8 in assay [6].
Take `COc1ccc2[nH]cc(CCNCc3ccc(Br)cc3)c2c1`: the figures for the Ki in assay [1], in assay [2] and in assay [3] were 0.1 nM, 100 nM and 5.2 nM, respectively. The Ratio in assay [5] came to 1000; in assay [6], 52.
Take `COc1cc(CCNCc2ccc(N)cc2)c(OC)cc1Br`: the Ki was determined as 16 nM in assay [1], 1020 nM in assay [2] and 50 nM in assay [3]. In addition, the Ratio in assay [5] turned out to be 64; in assay [6] it was 3.
As for `COc1cc(CCNCc2ccc(C)cc2)c(OC)cc1Br`, the Ki in assay [1] amounted to 14 nM; in assay [2], 225 nM; in assay [3], 23 nM. The Ratio in assay [5] is 16; in assay [6] it was 2.

Broadly, the Ki is the dissociation constant of the complex between target and ligand, obtained from inhibition or displacement. A higher Ki goes with a looser hold on the target.
